Reference: ChEMBL document CHEMBL1143019, “Hybrid molecules of estrone: new compounds with potential antibacterial, antifungal, and antiproliferative activities” (2007)
In brackets after ≈: the same amount, converted by molar mass.

Columns and labels:
Aspergillus fumigatus [1] = assay: Antifungal activity against Aspergillus fumigatus 231 after 24 hrs; assay type: functional
Method in brief: (§1)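 Modified NCCLS M27-A broth microdilution with clinical isolates subcultured on Sabouraud dextrose agar. Suspensions diluted 1:50 in RPMI 1640 to give a final inoculum of 0.5–2.5×10³ CFU/mL for yeasts or 0.5–5×10⁴ CFU/mL for molds. The RPMI had L-glutamine, no bicarbonate, and 0.165 M MOPS to pH 7.0. Twofold dilutions from 250 to 0.49. Plates held at 35 °C, humid, without agitation. MIC is the lowest concentration giving ≥80% inhibition versus drug-free control, read at 24 and 48 h.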

[2] = test system: Mycobacterium tuberculosis; assay: Antimicrobial activity against Mycobacterium tuberculosis My 331/88 after 14 days; assay type: functional; details: 336 h
Candida albicans [3] = assay: Antifungal activity against Candida albicans ATCC 44859 after 24 hrs; assay type: functional; details: ATCC 44859, 24 h; method in brief: as §1
Mycobacterium kansasii [4] = assay: Antimicrobial activity against Mycobacterium kansasii My 235/80 after 7 days; assay type: functional; details: 168 h
Method in brief: (§2)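 Run in Šula semisynthetic liquid medium containing bovine serum. Compounds added as DMSO solutions at final concentrations of […]. Each strain was also inoculated onto Löwenstein–Jensen medium to control inoculum sterility and growth.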

Aspergillus fumigatus [5] = assay: Antifungal activity against Aspergillus fumigatus 231 after 48 hrs; assay type: functional; method in brief: as §1
Nakaseomyces glabratus [6] = assay: Antifungal activity against Candida glabrata 20/I after 48 hrs; assay type: functional; method in brief: as §1
Pichia kudriavzevii [7] = assay: Antifungal activity against Candida krusei E28 after 24 hrs; assay type: functional; method in brief: as §1
HeLa = assay: Cytotoxicity against human HeLa cells after 72 hrs; assay type: functional; details: for CC50: Homo sapiens, HeLa, 72 h
Method in brief: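 About 10,000 cells per well in RPMI 1640 were preincubated 48 h without compound. The 10 test concentrations were then applied onto the monolayers and incubated 72 h at 37 °C in humidified 5% CO₂. Monolayers fixed with glutaraldehyde, stained with 0.05% methylene blue, and eluted with 0.33 N HCl; optical density measured at 630 nm.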

Trichosporon beigelii [8] = assay: Antifungal activity against Trichosporon beigelii 1188 after 24 hrs; assay type: functional; method in brief: as §1
Candida tropicalis [9] = assay: Antifungal activity against Candida tropicalis 156 after 24 hrs; assay type: functional; method in brief: as §1
Candida albicans [10] = assay: Antifungal activity against Candida albicans ATCC 44859 after 48 hrs; assay type: functional; details: ATCC 44859, 48 h; method in brief: as §1
Mycobacterium kansasii [11] = assay: Antimicrobial activity against Mycobacterium kansasii My 6509/96 after 7 days; assay type: functional; details: 168 h; method in brief: as §2
Lichtheimia corymbifera [12] = assay: Antifungal activity against Absidia corymbifera 272 after 48 hrs; assay type: functional; method in brief: as §1
L929 = assay: Antiproliferative activity against mouse L929 cells after 72 hrs; assay type: functional; details: L929, 72 h
Method in brief: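 About 10,000 adherent cells per well in RPMI 1640 with 10% heat-inactivated FBS and penicillin/streptomycin, without HEPES. Exposed to 10 concentrations for 72 h at 37 °C in humidified 5% CO₂. Monolayers fixed with glutaraldehyde, stained 15 min with 0.05% methylene blue, and eluted with 0.33 N HCl; OD read at 630 nm. GI50 derived from dose–response curves relative to control.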

Trichophyton benhamiae [13] = assay: Antifungal activity against Trichophyton mentagrophytes 445 after 120 hrs; assay type: functional, Arthroderma benhamiae
Method in brief: (§3)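 Same modified M27-A microdilution with the mold inoculum of 0.5–5×10⁴ CFU/mL. Medium was RPMI 1640 with L-glutamine, no bicarbonate, and 0.165 M MOPS at pH 7.0. Twofold dilutions from 250 to 0.49. Incubated at 35 °C in a humid atmosphere.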

Lichtheimia corymbifera [14] = assay: Antifungal activity against Absidia corymbifera 272 after 24 hrs; assay type: functional; method in brief: as §1
Mycobacterium avium [15] = assay: Antimicrobial activity against Mycobacterium avium My 330/88 after 21 days; assay type: functional; details: 504 h
Mycobacterium avium [16] = assay: Antimicrobial activity against Mycobacterium avium My 330/88 after 14 days; assay type: functional; details: 336 h
Trichophyton benhamiae [17] = assay: Antifungal activity against Trichophyton mentagrophytes 445 after 72 hrs; assay type: functional, Arthroderma benhamiae; method in brief: as §3
Nakaseomyces glabratus [18] = assay: Antifungal activity against Candida glabrata 20/I after 24 hrs; assay type: functional; method in brief: as §1
Candida tropicalis [19] = assay: Antifungal activity against Candida tropicalis 156 after 48 hrs; assay type: functional; method in brief: as §1
Pichia kudriavzevii [20] = assay: Antifungal activity against Candida krusei E28 after 48 hrs; assay type: functional; method in brief: as §1
K562 = assay: Antiproliferative activity against human K562 cells after 72 hrs; assay type: functional; details: K562, 72 h
Method in brief: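 About 10,000 suspension cells per well in RPMI 1640 with 10% heat-inactivated FBS and penicillin/streptomycin, without HEPES. Exposed to 10 concentrations for 72 h at 37 °C in humidified 5% CO₂. Wells diluted 1:50 in CASYTON and counted electronically, each result the mean of three successive counts. GI50 is where the concentration–response curve crosses 50% of control cell count.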

Trichosporon beigelii [21] = assay: Antifungal activity against Trichosporon beigelii 1188 after 48 hrs; assay type: functional; method in brief: as §1
Mycobacterium kansasii [22] = assay: Antimicrobial activity against Mycobacterium kansasii My 6509/96 after 14 days; assay type: functional; details: 336 h; method in brief: as §2
[23] = test system: Mycobacterium tuberculosis; assay: Antimicrobial activity against Mycobacterium tuberculosis My 331/88 after 21 days; assay type: functional; details: 504 h
Mycobacterium kansasii [24] = assay: Antimicrobial activity against Mycobacterium kansasii My 235/80 after 14 days; assay type: functional; details: 336 h; method in brief: as §2
Mycobacterium kansasii [25] = assay: Antimicrobial activity against Mycobacterium kansasii My 235/80 after 21 days; assay type: functional; details: 504 h; method in brief: as §2
Mycobacterium kansasii [26] = assay: Antimicrobial activity against Mycobacterium kansasii My 6509/96 after 21 days; assay type: functional; details: 504 h; method in brief: as §2
Micrococcus luteus = assay: Antibacterial activity against Micrococcus luteus ATCC 10240 after 24 hrs by microbroth dilution method; assay type: functional; details: ATCC 10240, 24 h
Method in brief: (§4)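 Microbroth dilution per NCCLS guidelines. Bacteria grown overnight at 37 °C in Mueller–Hinton broth. Compound solution serially diluted twofold in MHB, then wells inoculated to a final 5×10⁵ CFU/mL. Incubated 24 h at 37 °C. MIC (µg/mL) read on an automatic plate reader as the lowest dilution allowing no visible growth.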

Enterococcus faecalis = assay: Antibacterial activity against Enterococcus faecalis 1528 after 24 hrs by micro-broth dilution method; assay type: functional; method in brief: as §4
Mycolicibacterium aurum = assay: Antimicrobial activity against Mycobacterium aurum SB 66 after 24 hrs by micro-broth dilution method; assay type: functional; method in brief: as §4
[27] = test system: Mycolicibacterium fortuitum; assay: Antimicrobial activity against Mycobacterium fortuitum Borstel after 24 hrs by microbroth dilution method; assay type: functional; method in brief: as §4
Staphylococcus aureus [28] = assay: Antibacterial activity against methicillin-resistant Staphylococcus aureus 994/93 after 24 hrs by micro-broth dilution method; assay type: functional
Method in brief: (§5)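 Broth microdilution per NCCLS in Mueller–Hinton broth. Overnight cultures grown at 37 °C. Compound serially diluted twofold, then wells inoculated to a final 5×10⁵ CFU/mL. Plates held at 37 °C for 24 h. MIC (µg/mL) read on an automatic plate reader as the lowest dilution with no visible growth.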

Mycolicibacterium vaccae = assay: Antimicrobial activity against Mycobacterium vaccae 10670 after 24 hrs by micro-broth dilution method; assay type: functional; method in brief: as §4
Staphylococcus aureus [29] = assay: Antibacterial activity against Staphylococcus aureus SG 511 after 24 hrs by micro-broth dilution method; assay type: functional; details: SG 511, 24 h; method in brief: as §4
[30] = test system: Mycolicibacterium smegmatis; assay: Antimicrobial activity against Mycobacterium smegmatis SG 987 after 24 hrs by micro-broth dilution method; assay type: functional; method in brief: as §4
Staphylococcus aureus [31] = assay: Antibacterial activity against methicillin-resistant Staphylococcus aureus 134/94 after 24 hrs by microbroth dilution method; assay type: functional; method in brief: as §5

Structure (SMILES) | MIC (Aspergillus fumigatus [1]) [µM] | MIC [2] [µM] | MIC (Candida albicans [3]) [µM] | MIC (Mycobacterium kansasii [4]) [µM] | MIC (Aspergillus fumigatus [5]) [µM] | MIC (Nakaseomyces glabratus [6]) [µM] | MIC (Pichia kudriavzevii [7]) [µM] | CC10 (HeLa) [mg/L] | CC50 (HeLa) [mg/L] | MIC (Trichosporon beigelii [8]) [µM] | MIC (Mycobacterium kansasii [11]) [µM] | GI50 (L929) [mg/L] | MIC (Mycobacterium avium [15]) [µM] | MIC (Mycobacterium avium [16]) [µM] | GI50 (K562) [mg/L] | MIC (Mycobacterium kansasii [22]) [µM] | MIC [23] [µM] | MIC (Mycobacterium kansasii [24]) [µM] | MIC (Mycobacterium kansasii [25]) [µM] | MIC (Mycobacterium kansasii [26]) [µM] | further results
C[C@]12CC[C@@H]3c4ccc(OCCCCCCCBr)cc4CC[C@H]3[C@@H]1CCC2=O | > 125 | 32 (≈ 14.3 µg/mL) | > 125 | 62.5 (≈ 28 µg/mL) | > 125 | > 125 | > 125 | 16.3 (≈ 36.4 µM) | > 50 | > 125 | 62.5 (≈ 28 µg/mL) | 49.9 (≈ 112 µM) | 32 (≈ 14.3 µg/mL) | 16 (≈ 7.16 µg/mL) | 13.1 (≈ 29.3 µM) | 62.5 (≈ 28 µg/mL) | – | – | – | – | MIC (Candida tropicalis [9]): > 125 µM; MIC (Candida albicans [10]): > 125 µM; MIC (Lichtheimia corymbifera [12]): > 125 µM; MIC (Trichophyton benhamiae [13]): > 125 µM; MIC (Lichtheimia corymbifera [14]): > 125 µM; MIC (Trichophyton benhamiae [17]): > 125 µM; MIC (Nakaseomyces glabratus [18]): > 125 µM; MIC (Candida tropicalis [19]): > 125 µM; MIC (Pichia kudriavzevii [20]): > 125 µM; MIC (Trichosporon beigelii [21]): > 125 µM
c1ccc(CSc2nnnn2-c2ccccc2)cc1 | > 250 | 16 (≈ 4.29 µg/mL) | > 250 | 16 (≈ 4.29 µg/mL) | > 250 | > 250 | > 250 | 8.7 (≈ 32.4 µM) | 41.6 (≈ 155 µM) | > 250 | 16 (≈ 4.29 µg/mL) | 22.5 (≈ 83.8 µM) | 125 (≈ 33.5 µg/mL) | 32 (≈ 8.59 µg/mL) | 36.1 (≈ 135 µM) | 32 (≈ 8.59 µg/mL) | 62.5 (≈ 16.8 µg/mL) | 32 (≈ 8.59 µg/mL) | 125 (≈ 33.5 µg/mL) | 125 (≈ 33.5 µg/mL) | MIC (Candida tropicalis [9]): > 250 µM; MIC (Candida albicans [10]): > 250 µM; MIC (Lichtheimia corymbifera [12]): > 250 µM; MIC (Trichophyton benhamiae [13]): 62.5 µM (≈ 16.8 µg/mL); MIC (Lichtheimia corymbifera [14]): > 250 µM; MIC (Trichophyton benhamiae [17]): 31.3 µM (≈ 8.4 µg/mL); MIC (Nakaseomyces glabratus [18]): > 250 µM; MIC (Candida tropicalis [19]): > 250 µM; MIC (Pichia kudriavzevii [20]): > 250 µM; MIC (Trichosporon beigelii [21]): > 250 µM
c1ccc(CSc2ccncc2)cc1 | – | 125 (≈ 25.2 µg/mL) | – | 62.5 (≈ 12.6 µg/mL) | – | – | – | 14 (≈ 69.6 µM) | 23.6 (≈ 117 µM) | – | 62.5 (≈ 12.6 µg/mL) | 34.3 (≈ 170 µM) | 125 (≈ 25.2 µg/mL) | 125 (≈ 25.2 µg/mL) | > 50 | 125 (≈ 25.2 µg/mL) | 125 (≈ 25.2 µg/mL) | 125 (≈ 25.2 µg/mL) | 125 (≈ 25.2 µg/mL) | 125 (≈ 25.2 µg/mL) | MIC (Micrococcus luteus): 100 mg/L (≈ 497 µM); MIC (Enterococcus faecalis): 100 mg/L (≈ 497 µM); MIC (Mycolicibacterium aurum): 25 mg/L (≈ 124 µM); MIC [27]: 50 mg/L (≈ 248 µM); MIC (Staphylococcus aureus [28]): 100 mg/L (≈ 497 µM); MIC (Mycolicibacterium vaccae): 50 mg/L (≈ 248 µM); MIC (Staphylococcus aureus [29]): 100 mg/L (≈ 497 µM); MIC [30]: 100 mg/L (≈ 497 µM); MIC (Staphylococcus aureus [31]): > 100 mg/L
Clc1ccc(CSc2ccncc2)cc1 | – | 32 (≈ 7.54 µg/mL) | – | 32 (≈ 7.54 µg/mL) | – | – | – | 8.6 (≈ 36.5 µM) | 16.3 (≈ 69.1 µM) | – | 32 (≈ 7.54 µg/mL) | 21.2 (≈ 89.9 µM) | 62.5 (≈ 14.7 µg/mL) | 62.5 (≈ 14.7 µg/mL) | 19.8 (≈ 84 µM) | 62.5 (≈ 14.7 µg/mL) | 62.5 (≈ 14.7 µg/mL) | 62.5 (≈ 14.7 µg/mL) | 62.5 (≈ 14.7 µg/mL) | 62.5 (≈ 14.7 µg/mL) | MIC (Micrococcus luteus): 50 mg/L (≈ 212 µM); MIC (Enterococcus faecalis): 100 mg/L (≈ 424 µM); MIC (Mycolicibacterium aurum): 12.5 mg/L (≈ 53 µM); MIC [27]: 12.5 mg/L (≈ 53 µM); MIC (Staphylococcus aureus [28]): 100 mg/L (≈ 424 µM); MIC (Mycolicibacterium vaccae): 25 mg/L (≈ 106 µM); MIC (Staphylococcus aureus [29]): 50 mg/L (≈ 212 µM); MIC [30]: 25 mg/L (≈ 106 µM); MIC (Staphylococcus aureus [31]): > 100 mg/L
